Test results reported in ChEMBL document CHEMBL4229352, “Synthesis, antileishmanial activity and mechanism of action studies of novel β-carboline-1,3,5-triazine hybrids” (Eur J Med Chem, 2018).
Active and inactive are the calls of the source. The rule behind the calls is not given here.

Tests used:
[1] = system: Leishmania amazonensis; assay: Antileishmanial activity against promastigote forms of Leishmania amazonensis after 72 hrs by XTT/PMS dye based spectrophotometric analysis; format: functional, organism-based
In short: (§1)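 Log-phase parasites (promastigotes 48 h, axenic amastigotes 72 h) plated at the printed density with increasing compound concentrations; 72 h at 25 °C (promastigotes) or 32 °C (axenic amastigotes). XTT/PMS (0.5 and 0.3 mg/mL) added in the dark, absorbance at 450 nm after 4 h; IC50 versus negative control by regression. Mean ± SD of at least three independent experiments.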

[2] = system: Leishmania amazonensis; assay: Antileishmanial activity against promastigote forms of Leishmania amazonensis MHOM/BR/75/Josefa after 72 hrs by haemocytometry; format: functional, organism-based
[3] = system: Leishmania amazonensis; assay: Antileishmanial activity against axenic amastigote forms of Leishmania amazonensis MHOM/BR/75/Josefa after 72 hrs by haemocytometry; format: functional, organism-based
[4] = Selectivity index, ratio of CC50 for mouse J774A1 cells to IC50 for promastigote forms of Leishmania amazonensis; format: toxicity; conditions: read-out: Ratio CC50/IC50
In short: (§2)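 Selectivity index calculated as CC50 in J774-A1 macrophages (48 h MTT) divided by IC50 for L. amazonensis promastigotes or axenic amastigotes (72 h XTT/PMS).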

[5] = Cytotoxicity against mouse J774A1 cells assessed as reduction in cell viability after 48 hrs by MTT assay; format: cell-based, J774.A1
In short: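 J774-A1 macrophages in RPMI 1640 with 10% FBS, plated and left 24 h at 37 °C, 5% CO2. Supernatant then replaced by increasing compound concentrations for 48 h. After a PBS wash, MTT (2 mg/mL) was added for 4 h at 25 °C in the dark, formazan dissolved in DMSO, absorbance read at 570 nm. CC50 by regression versus negative control; at least three experiments.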

[6] = system: Leishmania amazonensis; assay: Induction of ROS generation in promastigote forms of Leishmania amazonensis at IC50 after 24 hrs by H2DCFDA staining based spectrofluorometric analysis relative to control; format: functional
[7] = system: Leishmania amazonensis; assay: Induction of lipid body storage in promastigote forms of Leishmania amazonensis at IC50 after 24 hrs by nile red staining based fluorescence assay relative to control; format: functional
[8] = system: Leishmania amazonensis; assay: Induction of ultrastructural alteration in promastigote forms of Leishmania amazonensis assessed as alteration in plasma membrane at 6.2 uM after 48 hrs by transmission electron microscopic analysis; format: functional, organism-based
In short: (§3)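 Promastigotes (1 x 10^6/mL) exposed to 6.2 μM for 24, 48 or 72 h at 25 °C alongside untreated controls. Fixed in 2.5% glutaraldehyde in 0.1 M cacodylate buffer. For TEM, post-fixed 1 h in 1% OsO4 with 0.8% potassium ferrocyanide in cacodylate buffer. For SEM, samples were gold-coated before viewing.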

[9] = system: Leishmania amazonensis; assay: Induction of lipid body storage in promastigote forms of Leishmania amazonensis at IC90 after 24 hrs by nile red staining based fluorescence assay relative to control; format: functional
[10] = system: Leishmania amazonensis; assay: Induction of morphological alteration in promastigote forms of Leishmania amazonensis assessed as reduction in cell volume at 6.2 uM after 24 to 72 hrs by scanning electron microscopic analysis; format: functional, organism-based; in short: as §3
[11] = system: Leishmania amazonensis; assay: Induction of ultrastructural alteration in promastigote forms of Leishmania amazonensis assessed as ultrastructural alteration in plasma membrane at 6.2 uM after 24 hrs by transmission electron microscopic analysis; format: functional, organism-based; in short: as §3
[12] = system: Leishmania amazonensis; assay: Induction of ultrastructural alteration in promastigote forms of Leishmania amazonensis assessed as formation of mitochondrial swelling at 6.2 uM after 72 hrs by transmission electron microscopic analysis; format: functional, organism-based; in short: as §3
[13] = system: Leishmania amazonensis; assay: Induction of ultrastructural alteration in promastigote forms of Leishmania amazonensis assessed as formation of storage-lipid bodies at 6.2 uM after 48 hrs by transmission electron microscopic analysis; format: functional, organism-based; in short: as §3
[14] = system: Leishmania amazonensis; assay: Induction of ROS generation in promastigote forms of Leishmania amazonensis at IC50 to IC90 uM after 24 hrs in presence of NAC by H2DCFDA staining based spectrofluorometric analysis; format: functional, organism-based
[15] = system: Leishmania amazonensis; assay: Antileishmanial activity against axenic amastigote forms of Leishmania amazonensis after 72 hrs by XTT/PMS dye based spectrophotometric analysis; format: functional, organism-based; in short: as §1
[16] = Selectivity index, ratio of CC50 for mouse J774A1 cells to IC50 for axenic amastigote forms of Leishmania amazonensis; format: toxicity; conditions: read-out: Ratio CC50/IC50; in short: as §2
[17] = system: Leishmania amazonensis; assay: Induction of ultrastructural alteration in promastigote forms of Leishmania amazonensis assessed as formation of mitochondrial swelling at 6.2 uM after 48 hrs by transmission electron microscopic analysis; format: functional, organism-based; in short: as §3
[18] = system: Leishmania amazonensis; assay: Induction of ultrastructural alteration in promastigote forms of Leishmania amazonensis assessed as alteration in flagellar pocket with vacuoles at 6.2 uM after 72 hrs by transmission electron microscopic analysis; format: functional, organism-based; in short: as §3
[19] = system: Leishmania amazonensis; assay: Induction of ultrastructural alteration in promastigote forms of Leishmania amazonensis assessed as ultrastructural alteration in mitochondrial membrane at 6.2 uM after 24 hrs by transmission electron microscopic analysis; format: functional, organism-based; in short: as §3
[20] = system: Leishmania amazonensis; assay: Induction of ROS generation in promastigote forms of Leishmania amazonensis at IC90 after 24 hrs by H2DCFDA staining based spectrofluorometric analysis relative to control; format: functional
[21] = system: Leishmania amazonensis; assay: Induction of morphological alteration in promastigote forms of Leishmania amazonensis assessed as cell rounding at 6.2 uM after 24 to 72 hrs by scanning electron microscopic analysis; format: functional, organism-based; in short: as §3
[22] = Selectivity index, ratio of CC50 for mouse J774.G8 cells to IC50 for promastigote forms of Leishmania amazonensis MHOM/BR/75/Josefa; format: toxicity; conditions: read-out: Ratio CC50/IC50

## O=C(NCCNc1nc(Cl)nc(Cl)n1)c1cc2c([nH]c3ccccc32)c(-c2ccc(F)cc2)n1
[1]
  IC50: > 100 µM

## COc1ccc(-c2nc(C(=O)NCc3ccccc3)cc3c2[nH]c2ccccc23)cc1
[2]
  IC50: 2.6 µM
[3]
  IC50: 1 µM

## O=C(NNc1nc(Cl)nc(Cl)n1)c1cc2c([nH]c3ccccc32)c(-c2ccccc2Cl)n1
[1]
  IC50: 34.1 µM
[4]
  selectivity ratio: 0.6
[5]
  CC50 at 48 h: 22 µM

## O=C(NCCNc1nc(NCc2ccccc2)nc(NCc2ccccc2)n1)c1cc2c([nH]c3ccccc32)c(-c2ccccc2)n1
[1]
  IC50: > 100 µM

## COc1ccc(-c2nc(C(=O)NCCNc3nc(NC(C)C)nc(NC(C)C)n3)cc3c2[nH]c2ccccc23)cc1
[6]
  Activity: 81.9%
[7]
  Activity: 9%
[8]
  Activity: Active
[9]
  Activity: 428.6%
[10]
  Activity: Active
[11]
  Activity: Active
[12]
  Activity: Active
[13]
  Activity: Active
[14]
  Activity: Active
[15]
  IC50: 1.2 µM
[16]
  selectivity ratio: 121
[17]
  Activity: Active
[18]
  Activity: Active
[1]
  IC50: 6.2 µM
[19]
  Activity: Active
[20]
  Activity: 184.8%
[4]
  selectivity ratio: 23.5
[21]
  Activity: Active
[5]
  CC50 at 48 h: 146 µM

## CC(C)Nc1nc(NNC(=O)c2cc3c([nH]c4ccccc43)c(-c3ccccc3)n2)nc(NC(C)C)n1
[15]
  IC50: 32.5 µM
[16]
  selectivity ratio: 3.16
[1]
  IC50: 39.7 µM
[4]
  selectivity ratio: 2.6
[5]
  CC50 at 48 h: 103 µM

## CC(C)Nc1nc(NNC(=O)c2cc3c([nH]c4ccccc43)c(-c3ccccc3Cl)n2)nc(NC(C)C)n1
[1]
  IC50: > 100 µM

## CN1CCN(c2nc(NCCNC(=O)c3cc4c([nH]c5ccccc54)c(-c4ccccc4)n3)nc(N3CCN(C)CC3)n2)CC1
[1]
  IC50: > 100 µM

## O=C(NCCNc1nc(NC2CCCCC2)nc(NC2CCCCC2)n1)c1cc2c([nH]c3ccccc32)c(-c2ccccc2)n1
[1]
  IC50: > 100 µM

## O=C(NCCNc1nc(N2CCOCC2)nc(N2CCOCC2)n1)c1cc2c([nH]c3ccccc32)c(-c2ccccc2)n1
[1]
  IC50: > 100 µM

## COc1ccc(-c2nc(C(=O)NNc3nc(Cl)nc(Cl)n3)cc3c2[nH]c2ccccc23)cc1
[1]
  IC50: > 100 µM

## O=C(NCCNc1nc(Cl)nc(Cl)n1)c1cc2c([nH]c3ccccc32)c(-c2ccccc2)n1
[15]
  IC50: 1.9 µM
[16]
  selectivity ratio: 70.8
[1]
  IC50: 30.9 µM
[4]
  selectivity ratio: 4.4
[5]
  CC50 at 48 h: 135 µM

## CC(C)Nc1nc(NCCNC(=O)c2cc3c([nH]c4ccccc43)c(-c3ccccc3)n2)nc(NC(C)C)n1
[15]
  IC50: 35 µM
[16]
  selectivity ratio: 2.8
[1]
  IC50: 7.5 µM
[4]
  selectivity ratio: 13.1
[5]
  CC50 at 48 h: 98.1 µM

## CC(C)Nc1nc(NNC(=O)c2cc3c([nH]c4ccccc43)c(-c3ccc(F)cc3)n2)nc(NC(C)C)n1
[1]
  IC50: 43.4 µM
[4]
  selectivity ratio: 1.2
[5]
  CC50 at 48 h: 50 µM

## COc1ccc(-c2nc(C(=O)NNc3nc(NC(C)C)nc(NC(C)C)n3)cc3c2[nH]c2ccccc23)cc1
[1]
  IC50: > 100 µM

## O=C(NCCCCCCNc1nc(Cl)nc(Cl)n1)c1cc2c([nH]c3ccccc32)c(-c2ccccc2)n1
[1]
  IC50: > 100 µM

## CCCCNC(=O)c1cc2c([nH]c3ccccc32)c(-c2ccc(OC)cc2)n1
[2]
  IC50: 0.25 µM
[22]
  selectivity ratio: 2080

## O=C(NCCNc1nc(Cl)nc(Cl)n1)c1cc2c([nH]c3ccccc32)c(-c2cccc([N+](=O)[O-])c2)n1
[15]
  IC50: 1.1 µM
[16]
  selectivity ratio: 75.5
[1]
  IC50: 5.1 µM
[4]
  selectivity ratio: 16.3
[5]
  CC50 at 48 h: 83.1 µM

## CC(C)Nc1nc(NCCNC(=O)c2cc3c([nH]c4ccccc43)c(-c3ccc(F)cc3)n2)nc(NC(C)C)n1
[1]
  IC50: > 100 µM

## CC(C)Nc1nc(NCCNC(=O)c2cc3c([nH]c4ccccc43)c(-c3ccccc3Cl)n2)nc(NC(C)C)n1
[1]
  IC50: > 100 µM

## CC(C)Nc1nc(NCCNC(=O)c2cc3c([nH]c4ccccc43)c(-c3cccc([N+](=O)[O-])c3)n2)nc(NC(C)C)n1
[1]
  IC50: 44.6 µM
[4]
  selectivity ratio: 1.9
[5]
  CC50 at 48 h: 86.3 µM

## NNc1nc(NN)nc(NCCNC(=O)c2cc3c([nH]c4ccccc43)c(-c3ccccc3)n2)n1
[1]
  IC50: > 100 µM

## COc1ccc(-c2nc(C(=O)NCCNc3nc(Cl)nc(Cl)n3)cc3c2[nH]c2ccccc23)cc1
[15]
  IC50: 1 µM
[16]
  selectivity ratio: 201
[1]
  IC50: 67.5 µM
[4]
  selectivity ratio: 3
[5]
  CC50 at 48 h: 201 µM

## O=C(NNc1nc(Cl)nc(Cl)n1)c1cc2c([nH]c3ccccc32)c(-c2ccccc2)n1
[15]
  IC50: 1.1 µM
[16]
  selectivity ratio: 85.9
[1]
  IC50: 43.3 µM
[4]
  selectivity ratio: 2.2
[5]
  CC50 at 48 h: 94.5 µM

## CCCCCCCCCCCCCCCCOP(=O)([O-])OCC[N+](C)(C)C [MILTEFOSINE]
[15]
  IC50: 2.4 µM
[16]
  selectivity ratio: 16.9
[1]
  IC50: 18.5 µM
[4]
  selectivity ratio: 2.2
[5]
  CC50 at 48 h: 40.5 µM

## O=C(NCCNc1nc(Cl)nc(Cl)n1)c1cc2c([nH]c3ccccc32)c(-c2ccccc2Cl)n1
[1]
  IC50: 7.6 µM
[4]
  selectivity ratio: 3.8
[5]
  CC50 at 48 h: 28.5 µM

## O=C(NNc1nc(Cl)nc(Cl)n1)c1cc2c([nH]c3ccccc32)c(-c2ccc(F)cc2)n1
[1]
  IC50: > 100 µM
